Reference: ChEMBL document CHEMBL1133526, “Molecular simplification of 1,4-diazabicyclo[4.3.0]nonan-9-ones gives piperazine derivatives that maintain high nootropic activity” (2000)
Several values for one entry are separate records, joined by “and”; a condition that tells them apart may be missing. Identical values can stand only once.

What was measured:
Assay type in all cases: functional
Mus musculus [1] = experiment: Nootropic effect of the compound, when administered subcutaneously, on mouse passive Avoidance test, using Scopolamine as Amnesic drug on 2 nd day
Mus musculus [2] = experiment: Nootropic effect of the compound, when administered subcutaneously, on mouse passive Avoidance test, using Scopolamine as Amnesic drug on 1 st day
Mus musculus [3] = organism: Mus musculus; experiment: (§1) Change in entry latency expressed as [(entry latency on day 2)-(entry latency on day 1)]
In short: (§2)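 Mouse passive avoidance test using a light/dark box. Entering the dark side drops the mouse 40 cm into 10 °C water. Training is on day 1 and retention 24 h later. Test drug is given sc 20 min before training, in saline or DMSO/H2O vehicle. […] Mice not entering within 60 s are excluded. Retention latency is capped at 120 s. Δ = day 2 − day 1 latency.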

Mus musculus [4] = experiment: Minimum effective dose administered subcutaneously in mouse, activity given with reference to piracetam; settings: for minimal effective dose: Mus musculus, sc, read-out: MED
In short: (§3)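 Mouse passive avoidance with scopolamine-induced amnesia (1.5 mg/kg ip after training; 40 cm fall into 10 °C water as punishment). Compounds are given sc in 1:10 dilution steps 20 min before training, in saline or DMSO/H2O. […] Piracetam is the ip reference.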

Mus musculus [5] = organism: Mus musculus; experiment: as §1; remark: listed apart in the source
Mus musculus [6] = experiment: Minimum effective dose administered subcutaneously in mouse passive avoidance test; settings: sc, read-out: MED; in short: as §3
Mus musculus [7] = experiment: Minimum effective dose administered subcutaneously in mouse, activity given with reference to piracetam, dose administered is limited by solubility problems; settings: sc, read-out: MED; in short: as §3
Mus musculus [8] = experiment: Effect of 0.1 mg/kg compound, when administered intraperitoneally along with saline, on Amnesia in mouse passive Avoidance test on 2nd day; settings: route intraperitoneal
In short: (§4)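 Mouse passive avoidance without an amnesic agent. Compound is given ip at 0.1 mg/kg 20 min before training, followed by saline. Entry latency into the dark compartment (punishment: 40 cm fall into 10 °C water) is recorded on day 1 and in retention 24 h later, capped at 120 s. Compared with saline controls.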

Mus musculus [9] = experiment: Effect of 0.1 mg/kg compound, when administered intraperitoneally, on Amnesia induced by diphenhydramine (20 mg/Kg) in mouse passive Avoidance test on 2 nd day; settings: route intraperitoneal
In short: (§5)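 Mouse passive avoidance. Compound is given ip 20 min before training. Diphenhydramine (20 mg/kg ip) or baclofen (2 mg/kg ip) is injected immediately after training. Entry latency into the dark, water-pitfall compartment is measured on day 1 and 24 h later, capped at 120 s. Compared with amnesic-only mice.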

Mus musculus [10] = experiment: Effect of 0.1 mg/kg compound, when administered intraperitoneally, on Amnesia induced by diphenhydramine (20 mg/Kg) in mouse passive Avoidance test on 1st day; settings: route intraperitoneal; in short: as §5
Mus musculus [11] = organism: Mus musculus; experiment: Change in entry latency expressed as [(latency on day 2)-(latency on day 1)]; in short: as §2
Mus musculus [12] = experiment: Effect of 0.1 mg/kg compound, when administered intraperitoneally, on Amnesia induced Clonidine (0.125 mg/kg) in mouse passive Avoidance test on 1st day; settings: route intraperitoneal
In short: (§6)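 Mouse passive avoidance. Compound is given ip 20 min before training. Clonidine (0.125 mg/kg ip) is injected 60 min before training. Entry latency into the dark compartment (40 cm fall into 10 °C water) is measured on day 1 and 24 h later, capped at 120 s. Compared with clonidine-only mice.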

Mus musculus [13] = experiment: Effect of 0.1 mg/kg compound, when administered intraperitoneally, on Amnesia induced by Baclofen (2 mg/Kg ip) in mouse passive Avoidance test on 2nd day; settings: route intraperitoneal; in short: as §5
Mus musculus [14] = experiment: Effect of 0.1 mg/kg compound, when administered intraperitoneally along with saline, on Amnesia in mouse passive Avoidance test on 1st day; settings: route intraperitoneal; in short: as §4
Mus musculus [15] = experiment: Effect of 0.1 mg/kg compound, when administered intraperitoneally, on Amnesia induced by Baclofen (2 mg/Kg ip) in mouse passive Avoidance test on 1st day; settings: route intraperitoneal; in short: as §5
Mus musculus [16] = experiment: Effect of 0.1 mg/kg compound, when administered intraperitoneally, on Amnesia induced by Clonidine (0.125 mg/Kg ip) in mouse passive Avoidance test on 2 nd day; settings: route intraperitoneal; in short: as §6
Mus musculus [17] = experiment: Minimum effective dose administered intraperitoneally in mouse passive avoidance test; settings: ip, read-out: MED
Mus musculus [18] = experiment: Nootropic effect of the compound, when administered subcutaneously, on mouse passive Avoidance test, using Scopolamine as Amnesic drug on 2nd day; in short: as §2
Mus musculus [19] = experiment: Effect of compound on Amnesia induced Clonidine (0.125 mg/kg) in mouse passive Avoidance test on 2 nd day at 0.1 mg/kg, ip; settings: route intraperitoneal; in short: as §6
Mus musculus [20] = experiment: Effect of 0.1 mg/kg compound in the presence of saline on Amnesia in mouse passive Avoidance test on 1st day; in short: as §4
Mus musculus [21] = experiment: Effect of 0.1 mg/kg compound on Amnesia induced by diphenhydramine (20 mg/Kg) in mouse passive Avoidance test on 1st day (no. of animals = 12); in short: as §5
Mus musculus [22] = experiment: Effect of 0.1 mg/kg compound on Amnesia induced by Baclofen (2 mg/Kg ip) in mouse passive Avoidance test on 1 st day at 0.1 mg/kg, ip; in short: as §5
Mus musculus [23] = experiment: Effect of 0.1 mg/kg compound on Amnesia induced by diphenhydramine (20 mg/Kg) in mouse passive Avoidance test on 1st day; (no. of animals = 11); in short: as §5
Mus musculus [24] = experiment: Effect of 0.1 mg/kg compound on Amnesia induced by diphenhydramine (20 mg/Kg) in mouse passive Avoidance test on 2 nd day (no. of animals = 11); in short: as §5
Mus musculus [25] = experiment: Effect of compound on Amnesia induced by Baclofen (2 mg/Kg ip) in mouse passive Avoidance test on 2 nd day at 0.1 mg/kg, ip; settings: route intraperitoneal; in short: as §5
Mus musculus [26] = experiment: Effect of 0.1 mg/kg compound on Amnesia induced by diphenhydramine (20 mg/Kg) in mouse passive Avoidance test on 2 nd day (no. of animals = 12); in short: as §5
Mus musculus [27] = experiment: Effect of compound on Amnesia induced Clonidine (0.125 mg/kg) in mouse passive Avoidance test on 1st day at 0.1 mg/kg, ip; settings: route intraperitoneal; in short: as §6
Mus musculus [28] = experiment: Effect of 0.1 mg/kg compound in the presence of saline on Amnesia in mouse passive Avoidance test on 2nd day, ip; settings: route intraperitoneal; in short: as §4

SMILES | Entry latency (Mus musculus [1]) [s] | Entry latency (Mus musculus [2]) [s] | Change in entry latency (Mus musculus [3]) | minimal effective dose (Mus musculus [4]) [mg/kg] | minimal effective dose (Mus musculus [6]) [mg/kg] | other results
CC(=O)N1CCN(C(=O)c2ccc(F)cc2)CC1 | 91.1 | 17.5 | 72.6 s | 10 |  | 
CCCCCC(=O)N1CCN(S(=O)(=O)c2ccc(F)cc2)CC1 | 81.5 | 16.6 |  |  | 1 | Entry latency (Mus musculus [5]): 64.9 s
CCC(=O)N1CCN(C(=O)c2ccc(OC)cc2)CC1 | 96.1 | 17.6 | 78.5 s | 10 |  | 
CCC(=O)N1CCN(S(=O)(=O)c2ccc(C)cc2)CC1 | 88.6 | 16.6 |  |  | 10 | Entry latency (Mus musculus [5]): 72 s
CCC(=O)N1CCN(C(=O)c2ccc([N+](=O)[O-])cc2)CC1 | 104.3 | 18.8 | 85.5 s | 1 |  | 
CCCN1CCN(S(=O)(=O)c2ccc(F)cc2)CC1 | 96.7 | 15.3 | 81.4 s | 1 |  | 
CC(=O)N1CCN(S(=O)(=O)c2ccc(F)cc2)CC1C (configuration not stated) | 99.2 | 16.6 |  |  | 0.1 | 
CCC(=O)N1CCN(C(=O)c2ccc(C)cc2)CC1 |  |  |  |  |  | minimal effective dose (Mus musculus [7]): > 1 mg/kg
CCCC(=O)N1CCN(C(=O)c2ccccc2)CC1 | 103.6 | 13.8 | 89.8 s | 1 |  | 
O=C1CCC2CN(S(=O)(=O)c3ccc(F)cc3)CCN12 (configuration not stated) |  |  | 80.2 s and 64.1 s and 66.7 s |  |  | Entry latency (Mus musculus [8]): 94.5 s; Entry latency (Mus musculus [9]): 95.2 s; Entry latency (Mus musculus [10]): 15.6 s; Change in entry latency (Mus musculus [11]): 79.6 s; Entry latency (Mus musculus [12]): 14.5 s; Entry latency (Mus musculus [13]): 76.4 s; Entry latency (Mus musculus [14]): 14.3 s; Entry latency (Mus musculus [15]): 12.3 s; Entry latency (Mus musculus [16]): 81.2 s
CN1C2CC(OC(=O)C(CO)c3ccccc3)CC1C1OC12.NC(=O)CN1CCCC1=O (configuration not stated) | 108.8 | 17.6 |  |  |  | minimal effective dose (Mus musculus [17]): 30 mg/kg; Entry latency (Mus musculus [5]): 91.2 s
CCC(=O)N1CCN(C(=O)c2ccc(Cl)cc2)CC1 |  |  |  |  |  | minimal effective dose (Mus musculus [7]): > 1 mg/kg
CCC(=O)N1CCN(S(=O)(=O)c2ccc([N+](=O)[O-])cc2)CC1 |  |  |  |  |  | minimal effective dose (Mus musculus [7]): > 0.1 mg/kg
CCCCC(=O)N1CCN(S(=O)(=O)c2ccc(F)cc2)CC1 |  |  |  |  | > 0.1 | 
CCCC(=O)N1CCN(S(=O)(=O)c2ccc(F)cc2)CC1 |  |  |  |  | > 10 | 
CCCC(=O)N1CCN(C(=O)c2ccc(F)cc2)CC1 | 112 | 19.8 | 92.2 s | 10 |  | 
CCC(=O)N1CCN(Cc2ccccc2)CC1 |  | 12.8 | 81.1 s | 10 |  | Entry latency (Mus musculus [18]): 93.9 s
CC(=O)N1CCN(S(=O)(=O)c2ccc(F)cc2)CC1 | 89 | 19.8 |  | 0.01 |  | Entry latency (Mus musculus [5]): 69.2 s
CCC(=O)N1CCN(C(=O)c2ccccc2)CC1 | 91.5 | 20.5 | 71 s and 69.1 s and 68.5 s and 67 s | 0.001 |  | Entry latency (Mus musculus [19]): 78.8 s; Entry latency (Mus musculus [20]): 17.2 s; Entry latency (Mus musculus [21]): 14.4 s; Change in entry latency (Mus musculus [11]): 56 s and 63.8 s; Entry latency (Mus musculus [22]): 17.2 s; Entry latency (Mus musculus [23]): 15.8 s; Entry latency (Mus musculus [24]): 84.3 s; Entry latency (Mus musculus [25]): 73.2 s; Entry latency (Mus musculus [26]): 81.4 s; Entry latency (Mus musculus [27]): 15 s; Entry latency (Mus musculus [28]): 86.3 s
CCC(=O)N1CCN(C(=O)c2ccc(F)cc2)CC1 | 77.1 | 16.9 | 60.2 s | 30 |  | 
CCCC(=O)N1CCN(S(=O)(=O)c2ccccc2)CC1 | 85.4 | 15 | 70.4 s |  | 1 | 
CCC(=O)N1CCN(S(=O)(=O)c2ccc(OC)cc2)CC1 |  |  |  |  |  | minimal effective dose (Mus musculus [7]): > 1 mg/kg
CCC(=O)N1CCN(S(=O)(=O)c2ccccc2)CC1 | 132 | 19 |  |  | 0.1 | Entry latency (Mus musculus [5]): 113 s
CCC(=O)N1CCN(S(=O)(=O)c2ccc(Cl)cc2)CC1 |  |  |  |  | > 0.1 | 
CC(=O)N1CCN(S(=O)(=O)c2ccccc2)CC1 | 104 | 17.5 |  | 0.01 |  | Entry latency (Mus musculus [5]): 86.5 s
CCC(=O)N1CCN(S(=O)(=O)c2ccc(F)cc2)CC1 | 90.6 | 15.9 |  |  | 0.01 | Entry latency (Mus musculus [5]): 74.7 s
CC1C[C@@H]2CN(C(=O)c3ccccc3)CCN2C1=O (stereo in doubt; endo) |  |  |  | 1 |  | 
CC1C[C@@H]2CN(C(=O)c3ccccc3)CCN2C1=O (stereo in doubt; exo) |  |  |  |  |  | MED (Mus musculus [4]): 1 mg/kg
CN1[C@@H]2C[C@@H](OC(=O)[C@H](CO)c3ccccc3)C[C@H]1[C@@H]1O[C@@H]12 [SCOPOLAMINE] |  |  |  |  |  | minimal effective dose (Mus musculus [17]): 1.5 mg/kg
